According to ChEMBL document CHEMBL3217724, “Synthesis and evaluation of a series of benzothiophene acrylonitrile analogs as anticancer agents” (Medchemcomm, 2013):
Calls of active or inactive are those of the source. The rule behind the calls is not given here.

Experiments:
PC-3 [1] = experiment: Growth inhibition of human PC3 cells after 72 hrs by Alamar Blue assay; format: functional; conditions: PC-3, 72 h
Procedure, shortened: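 PC3 prostate cancer cells and docetaxel-resistant PC3-DR cells were exposed to drug for 72 hours in 96-well format. Viability was read with AlamarBlue dye and GI50 derived. Resistance is the GI50 in PC3-DR over the GI50 in parental PC3.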

[2] = Growth inhibition of human OVCAR8 cells by Alamar Blue assay; format: functional; conditions: OVCAR-8
Procedure, shortened: (§1)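 Cell viability was read with AlamarBlue dye in 96-well format and GI50 values derived, to assess P-gp effects. Cells were P-gp-expressing NCI/ADR-Res ovarian cancer cells and L-MDR1 porcine epithelial cells, each with its non-expressing parent line. P-gp expression was confirmed by Western blot with β-actin as loading control. Resistance is the GI50 in the P-gp line over the GI50 in the parent line.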

[3] = Growth inhibition of P-gp expressing human NCI-ADR-RES cells by Alamar Blue assay; format: functional
Procedure, shortened: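 72-h cytotoxicity in 96-well plates with AlamarBlue viability dye, giving GI50. Line 1 uses docetaxel-resistant PC3 prostate cells (PC3-DR), and line 2 uses NCI/ADR-Res ovarian cells. P-gp expression in both was confirmed by Western blot, with β-actin as the loading control.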

Tubulin (Homo sapiens) = Tubulin (Homo sapiens) (UniProt P68371+Q9H4B7+P0DPH7+P68366+Q13509+Q71U36+P04350+Q3ZCM7+P07437+P68363+Q9BQE3+Q6PEY2+Q13885+Q9BVA1+Q9BUF5); conditions: 5 uM
[4] = Growth inhibition of pig LLC-PK1 cells by Alamar Blue assay; format: cell-based, Sus scrofa; procedure, shortened: as §1
PC-3 [5] = experiment: Induction of beta tubulin de-stabilization in human PC3 cells at 10 nM after 24 hrs by DAPI-staining based immunofluorescence assay; format: cell-based
Procedure, shortened: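 PC3 cells were treated for 24 hours with the test agent at 1, 10 or 100 nM, or with 10 nM docetaxel or vinblastine as stabilizing and destabilizing references. Cells were immunostained for beta-tubulin (green) with DAPI nuclear counterstain (blue) and the microtubule staining pattern imaged.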

LLC-PK1 [6] = experiment: Resistance factor, ratio of GI50 for pig LLC-PK1 cells expressing MDR1 to GI50 for pig LLC-PK1 cells; set-up: species or system Sus scrofa
Procedure, shortened: (§2)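 Porcine epithelial L-MDR1 (P-gp expressing) cells and their non-expressing parent line were exposed to compound for 72 h. Viability was read with AlamarBlue dye and GI50 derived. P-gp expression was verified by Western blot with β-actin as loading control. The resistance ratio compares GI50 in MDR1 versus parent cells.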

OVCAR-8 = experiment: Resistance factor, ratio of GI50 for P-gp expressing NCI-ADR-RES cells to GI50 for human OVCAR8 cells; format: functional; procedure, shortened: as §1
LLC-PK1 [7] = experiment: Growth inhibition of pig LLC-PK1 cells expressing MDR1 by Alamar Blue assay; format: functional; conditions: Sus scrofa; procedure, shortened: as §2

CC[C@]1(O)C[C@@H]2CN(CCc3c([nH]c4ccccc34)[C@@](C(=O)OC)(c3cc4c(cc3OC)N(C)[C@H]3[C@@](O)(C(=O)OC)[C@H](OC(C)=O)[C@]5(CC)C=CCN6CC[C@]43[C@@H]65)C2)C1 [VINBLASTINE]
GI50 (PC-3 [1]): 5.2 nM | GI50 [2]: 2.8 nM | GI50 [3]: 1400 nM | inhibition (Tubulin (Homo sapiens)): Active | GI50 [4]: 1.5 nM | Activity (PC-3 [5]): Active | RatioGI50 (LLC-PK1 [6]): 58 | RatioGI50 (OVCAR-8): 500 | GI50 (LLC-PK1 [7]): 86.8 nM
